The record followed here is ChEMBL document CHEMBL4622985, “Design, Synthesis, and Pharmacological Characterization of Heterobivalent Ligands for the Putative 5-HT2A/mGlu2 Receptor Complex” (J Med Chem, 2020).

Test [1] has as its target T1, 5-hydroxytryptamine receptor 2A/Metabotropic glutamate receptor 2 (Homo sapiens, UniProt P28223+Q14416). The test is described as follows: Antagonist activity at human 5HT2A/mGlu2 receptor expressed in HEK293 cells assessed as inhibition of 5HT-induced intracellular Ca2+ mobilization incubated for 1 hr by Fluo-4 dye based fluorescence assay 5HT2A_HUMAN/GRM2_HUMAN P28223/Q14416. In kind it is functional, cell-based.

The target of test [2] is T1, 5-hydroxytryptamine receptor 2A/Metabotropic glutamate receptor 2. The test is described as follows: Agonist activity at human 5HT2A/mGlu2 receptor expressed in HEK293 cells co-expressing Gqo5 assessed as increase in intracellular Ca2+ mobilization incubated for 1 hr by Fluo-4 dye based fluorescence assay. It counts as functional, cell-based.
For test [3], the target named is T2, Metabotropic glutamate receptor 2 (Homo sapiens, UniProt Q14416). The test is described as follows: Positive modulator activity at human mGlu2 receptor expressed in HEK293 cells co-expressing Gqo5 assessed as increase in intracellular Ca2+ mobilization incubated for 1 hr in presence of EC20 glutamate by Fluo-4 dye based fluorescence assay. In kind it is functional, cell-based.

Test [4] deals with T3, 5-hydroxytryptamine receptor 2A (Homo sapiens, UniProt P28223). The test is described as follows: Antagonist activity at human 5HT2A receptor expressed in HEK293 cells assessed as inhibition of 5HT-induced intracellular Ca2+ mobilization incubated for 1 hr by Fluo-4 dye based fluorescence assay. In kind it is functional, cell-based.
Test [5] has as its target T2, Metabotropic glutamate receptor 2. As to the kind of experiment: Agonist activity at human mGlu2 receptor expressed in HEK293 cells co-expressing Gqo5 assessed as increase in intracellular Ca2+ mobilization incubated for 1 hr by Fluo-4 dye based fluorescence assay. In kind it is functional, cell-based.
Test [6] deals with T1, 5-hydroxytryptamine receptor 2A/Metabotropic glutamate receptor 2. As to the kind of experiment: Positive modulator activity at human 5HT2A/mGlu2 receptor expressed in HEK293 cells co-expressing Gqo5 assessed as increase in intracellular Ca2+ mobilization incubated for 1 hr by Fluo-4 dye based fluorescence assay 5HT2A_HUMAN/GRM2_HUMAN P28223/Q14416. It counts as functional, cell-based.

Test [7] has the same target. As to the kind of experiment: Antagonist activity at human 5HT2A/mGlu2 receptor expressed in HEK293 cells co-expressing Gqo5 assessed as inhibition of 5HT-induced intracellular Ca2+ mobilization incubated for 1 hr by Fluo-4 dye based fluorescence assay 5HT2A_HUMAN/GRM2_HUMAN P28223/Q14416. It counts as functional, cell-based.
Test [8] shares this target. As to the kind of experiment: Antagonist activity at human 5HT2A/mGlu2 receptor expressed in HEK293 cells co-expressing Gqo5 assessed as inhibition of glutamate-induced intracellular Ca2+ mobilization incubated for 1 hr by Fluo-4 dye based fluorescence assay 5HT2A_HUMAN/GRM2_HUMAN P28223/Q14416. In kind it is functional, cell-based.
The target is the same in test [9]. As to the kind of experiment: Displacement of [3H]-ketanserin from human 5HT2A/mGlu2 receptor expressed in HEK293 cell co-expressing Gqo5 membranes incubated for 2 hrs by scintillation counting method. In kind it is cell-based. The procedure, abridged: (§1)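 Membranes from stable HEK293 lines were homogenized and centrifuged twice at 50.000g, 4 °C, then resuspended in 50 mM Tris-HCl, 10 mM MgCl2, 0.1 mM EDTA, pH 7.4. Competition used fixed [3H]ketanserin ~1.5 nM (1.3−1.8 nM) against varied test compound, with bound/free kept <10%. Incubation ran 2 h at rt with shaking, followed by GF/C filtration. Ki was obtained by Cheng−Prusoff using saturation KD. Three independent experiments, each in duplicate.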

The target is the same in test [10]. As to the kind of experiment: Displacement of [3H]-ketanserin from human 5HT2A/mGlu2 receptor expressed in HEK293 cell membranes incubated for 2 hrs by scintillation counting method. An outline of the steps: as §1
In test [11] the target is T3, 5-hydroxytryptamine receptor 2A. As to the kind of experiment: Displacement of [3H]-ketanserin from human HT2A receptor expressed in HEK293 cell membranes incubated for 2 hrs by scintillation counting method. An outline of the steps: as §1

T2 sequence (Q14416 whole entry): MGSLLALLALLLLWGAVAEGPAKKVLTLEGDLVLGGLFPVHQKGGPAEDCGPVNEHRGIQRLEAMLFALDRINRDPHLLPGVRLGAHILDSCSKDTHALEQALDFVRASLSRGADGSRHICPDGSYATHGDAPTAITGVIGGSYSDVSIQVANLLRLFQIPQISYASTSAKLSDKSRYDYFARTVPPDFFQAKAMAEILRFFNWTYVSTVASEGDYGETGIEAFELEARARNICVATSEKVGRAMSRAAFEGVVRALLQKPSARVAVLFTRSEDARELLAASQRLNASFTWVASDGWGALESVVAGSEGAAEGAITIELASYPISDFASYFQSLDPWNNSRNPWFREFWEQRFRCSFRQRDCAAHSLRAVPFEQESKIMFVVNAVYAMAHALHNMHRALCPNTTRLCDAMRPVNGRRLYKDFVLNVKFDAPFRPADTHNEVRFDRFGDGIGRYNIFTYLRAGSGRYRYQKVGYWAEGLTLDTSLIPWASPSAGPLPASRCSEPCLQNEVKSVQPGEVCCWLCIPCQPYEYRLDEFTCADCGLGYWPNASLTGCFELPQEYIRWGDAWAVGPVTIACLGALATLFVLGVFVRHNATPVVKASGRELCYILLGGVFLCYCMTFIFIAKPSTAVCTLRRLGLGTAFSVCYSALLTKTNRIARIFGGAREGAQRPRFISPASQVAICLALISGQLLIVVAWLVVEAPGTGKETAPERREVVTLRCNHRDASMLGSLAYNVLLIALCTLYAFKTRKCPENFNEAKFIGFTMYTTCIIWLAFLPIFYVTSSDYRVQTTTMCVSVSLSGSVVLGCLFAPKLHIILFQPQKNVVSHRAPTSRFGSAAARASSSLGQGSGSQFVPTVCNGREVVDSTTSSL
T3 sequence (P28223 whole entry): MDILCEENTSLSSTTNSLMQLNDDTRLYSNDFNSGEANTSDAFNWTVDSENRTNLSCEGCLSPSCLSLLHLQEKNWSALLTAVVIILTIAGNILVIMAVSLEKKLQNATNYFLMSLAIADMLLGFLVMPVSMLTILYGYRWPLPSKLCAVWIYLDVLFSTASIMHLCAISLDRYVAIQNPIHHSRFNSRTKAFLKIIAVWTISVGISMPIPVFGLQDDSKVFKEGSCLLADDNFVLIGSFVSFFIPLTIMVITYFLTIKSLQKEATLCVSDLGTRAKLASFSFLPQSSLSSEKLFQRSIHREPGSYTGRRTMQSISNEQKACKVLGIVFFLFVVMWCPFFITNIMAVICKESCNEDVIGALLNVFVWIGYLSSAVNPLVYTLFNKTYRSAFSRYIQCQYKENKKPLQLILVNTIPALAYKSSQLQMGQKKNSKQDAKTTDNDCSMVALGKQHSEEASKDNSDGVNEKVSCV
T1 sequence (P28223 whole entry): as above
T1 sequence (Q14416 whole entry): as the sequence (Q14416 whole entry) above

For the molecule `COc1ccccc1C1CCN(c2ccn3c(CC4CC4)nnc3c2Cl)CC1`, the IC50 in [1] (read-out: IC50) was determined as 10000 nM; in [4] (read-out: IC50), 1300 nM. Further, the EC50 in test [2] (read-out: EC50) was 210 nM; in test [3] (read-out: EC50), 5.2 nM; in test [5] (read-out: EC50), 37 nM; in test [5] (read-out: pEC50 (converted)) it was 35.5 nM; in test [6], 19 nM.

For `COc1c(OCCOCCOCCOCCOCCOc2ccc(C3CCN(c4ccn5c(CC6CC6)nnc5c4Cl)CC3)cc2)cccc1C(=O)C1CCN(CCc2ccc(F)cc2)CC1`, the IC50 is 1000 nM in [1] (read-out: IC50), 2400 nM in test [7], 1900 nM in test [8] and 450 nM in [4] (read-out: IC50). Also, the EC50 was 10000 to 50000 nM in test [2] (read-out: EC50), 510 nM in test [3] (read-out: EC50) and 1600 nM in test [5] (read-out: EC50). Also, the Ki in [9] (read-out: Ki) is 320 nM; in test [10] (read-out: Ki), 180 nM; in [11] (read-out: Ki), 130 nM.

As for `COc1c(OCCOCCOCCOCCOCCOCCOCCOCCOCCOCCOCCOCCOc2ccc(C3CCN(c4ccn5c(CC6CC6)nnc5c4Cl)CC3)cc2)cccc1C(=O)C1CCN(CCc2ccc(F)cc2)CC1`, the IC50 in test [1] (read-out: IC50) is 1600 nM; in test [7], 380 nM; in test [8], 700 nM; in test [4] (read-out: IC50) it was 520 nM. The values for the EC50 in test [2] (read-out: EC50), in test [3] (read-out: EC50) and in test [5] (read-out: EC50) were 10000 to 50000 nM, 480 nM and 2500 nM, respectively. Further, the Ki was 170 nM in test [9] (read-out: Ki), 170 nM in [10] (read-out: Ki) and 200 nM in test [11] (read-out: Ki).

For `COCCOc1cccc(C(=O)C2CCN(CCc3ccc(F)cc3)CC2)c1OC`, the IC50 in test [1] (read-out: IC50) came out at 16 nM; in test [7], 23 nM; in test [8], 29 nM; in test [4] (read-out: IC50), 9.3 nM. The EC50 in [2] (read-out: EC50) was greater than 50000 nM; in [2] (read-out: pEC50 (converted)), greater than 50100 nM; in test [3] (read-out: EC50), greater than 50000 nM; in test [3] (read-out: pEC50 (converted)), greater than 50100 nM; in test [5] (read-out: EC50), greater than 50000 nM; in test [5] (read-out: pEC50 (converted)) it was greater than 50100 nM. Also, the Ki was determined as 13 nM in [9] (read-out: Ki), 6.5 nM in [10] (read-out: Ki) and 3 nM in test [11] (read-out: Ki).

In the case of `COc1cccc(C(=O)C2CCN(CCc3ccc(F)cc3)CC2)c1OC`, the IC50 in [1] (read-out: IC50) amounted to 6.2 nM; in [7], 5.4 nM; in test [8] it was 24 nM; in test [4] (read-out: IC50), 0.81 nM. The EC50 in test [2] (read-out: EC50) was greater than 50000 nM; in test [2] (read-out: pEC50 (converted)) it was greater than 50100 nM; in test [3] (read-out: EC50) it was greater than 50000 nM; in test [3] (read-out: pEC50 (converted)), greater than 50100 nM; in test [5] (read-out: EC50), greater than 50000 nM; in test [5] (read-out: pEC50 (converted)), greater than 50100 nM. Besides, the values for the Ki in test [9] (read-out: Ki), in test [10] (read-out: Ki) and in test [11] (read-out: Ki) were 8.7 nM, 3 nM and 0.52 nM, respectively.

As for `COc1c(OCCOCCOCCOCCOCCOCCOc2ccc(C3CCN(c4ccn5c(CC6CC6)nnc5c4Cl)CC3)cc2)cccc1C(=O)C1CCN(CCc2ccc(F)cc2)CC1`, the IC50 in test [1] (read-out: IC50) was 510 nM; in [7], 420 nM; in test [8], 890 nM; in test [4] (read-out: IC50), 270 nM. Besides, the EC50 in [2] (read-out: EC50) was 10000 to 50000 nM; in test [3] (read-out: EC50), 530 nM; in test [5] (read-out: EC50), 1200 nM. The Ki in test [9] (read-out: Ki) amounted to 190 nM; in test [10] (read-out: Ki) it was 120 nM; in test [11] (read-out: Ki) it was 100 nM.

As to `COc1c(OCCOCCOCCOCCOc2ccc(C3CCN(c4ccn5c(CC6CC6)nnc5c4Cl)CC3)cc2)cccc1C(=O)C1CCN(CCc2ccc(F)cc2)CC1`, the IC50 is 1700 nM in [1] (read-out: IC50); 1550 nM in test [1] (read-out: pIC50 (converted)); 800 nM in [7]; 990 nM in test [8]; 280 nM in test [4] (read-out: IC50); 288 nM in [4] (read-out: pIC50 (converted)). The EC50 was 10000 to 50000 nM in [2] (read-out: EC50), 330 nM in [3] (read-out: EC50) and 550 nM in test [5] (read-out: EC50). In addition, the Ki in [9] (read-out: Ki) is 110 nM; in test [10] (read-out: Ki) it was 100 nM; in test [11] (read-out: Ki) it was 33 nM.

Turning to `COc1c(OCCOCCOCCOCCOCCOCCOCCOCCOCCOCCOc2ccc(C3CCN(c4ccn5c(CC6CC6)nnc5c4Cl)CC3)cc2)cccc1C(=O)C1CCN(CCc2ccc(F)cc2)CC1`, the IC50 is 300 nM in test [1] (read-out: IC50); 309 nM in test [1] (read-out: pIC50 (converted)); 140 nM in [7]; 1200 nM in test [8]; 300 nM in [4] (read-out: IC50). The EC50 in test [2] (read-out: EC50) is 10000 to 50000 nM; in test [3] (read-out: EC50) it was 320 nM; in [5] (read-out: EC50), 1200 nM. Moreover, the Ki was 120 nM in test [9] (read-out: Ki), 70 nM in test [10] (read-out: Ki), 72.4 nM in [10] (read-out: pKi (converted)) and 79 nM in test [11] (read-out: Ki).

Regarding `COc1c(OCCOCCOCCOc2ccc(C3CCN(c4ccn5c(CC6CC6)nnc5c4Cl)CC3)cc2)cccc1C(=O)C1CCN(CCc2ccc(F)cc2)CC1`, the IC50 in test [1] (read-out: IC50) came to 7900 nM; in [7] it was 9900 nM; in test [8], 5300 nM; in test [4] (read-out: IC50) it was 1200 nM. Besides, the EC50 was 10000 to 50000 nM in test [2] (read-out: EC50), 320 nM in [3] (read-out: EC50) and 900 nM in test [5] (read-out: EC50). For the same molecule, the Ki in test [9] (read-out: Ki) is 1040 nM; in test [10] (read-out: Ki), 840 nM; in test [11] (read-out: Ki), 360 nM.

In the case of `COc1c(OCCOCCOCCOCCOCCOCCOCCOCCOc2ccc(C3CCN(c4ccn5c(CC6CC6)nnc5c4Cl)CC3)cc2)cccc1C(=O)C1CCN(CCc2ccc(F)cc2)CC1`, the IC50 stood at 270 nM in test [1] (read-out: IC50), 470 nM in test [7], 660 nM in test [8] and 410 nM in [4] (read-out: IC50). For the same molecule, the EC50 in [2] (read-out: EC50) was 10000 to 50000 nM; in [3] (read-out: EC50), 510 nM; in test [5] (read-out: EC50), 1600 nM. Moreover, the Ki was 160 nM in [9] (read-out: Ki); 132 nM in test [9] (read-out: pKi (converted)); 120 nM in [10] (read-out: Ki); 110 nM in test [11] (read-out: Ki); 120 nM in test [11] (read-out: pKi (converted)).

Regarding `COc1c(O)cccc1C(=O)C1CCN(CCc2ccc(F)cc2)CC1`, the IC50 in [1] (read-out: IC50) stood at 9.2 nM; in [7] it was 22 nM; in [8], 23 nM; in [4] (read-out: IC50), 11 nM. Also, the EC50 is greater than 50000 nM in test [2] (read-out: EC50); greater than 50100 nM in test [2] (read-out: pEC50 (converted)); greater than 50000 nM in test [3] (read-out: EC50); greater than 50100 nM in test [3] (read-out: pEC50 (converted)); greater than 50000 nM in test [5] (read-out: EC50); greater than 50100 nM in [5] (read-out: pEC50 (converted)).
